This note sets out measurements from ChEMBL document CHEMBL1123659, “2-Phenylindoles. Effect of N-benzylation on estrogen receptor affinity, estrogenic properties, and mammary tumor inhibiting activity” (J Med Chem, 1987).

For assay [1], the target named is Estrogen receptor (Bos taurus) (UniProt Q9XSB5+P49884). Kind of assay: Relative binding affinity for the calf uterine estrogen receptor by 17-beta-[3H]-estradiol displacement. Format: protein assay. In a few lines: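 Calf uterine cytosol (105000g supernatant, 3 mg/mL protein final) in Tris-EDTA-NaN3 buffer, pH 7.5. Incubated with 5 nM 17β-[3H]estradiol and 10^-9–10^-5 M competitor for 18 h at 4 °C. Dextran-coated charcoal added for 90 min, then supernatant radioactivity counted. Nonspecific binding taken with 5 µM estradiol. RBA = molar ratio of estradiol to competitor at 50% displacement ×100.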

The subject of assay [2] is MDA-MB-231. Kind of assay: Effect on [3H]thymidine incorporation into estrogen receptor negative MDA-MB 231 human breast carcinoma cells at 1*10e-6 M. Format: functional.
Assay [3] concerns MCF7. The experiment in a line: Effect on [3H]thymidine incorporation into estrogen receptor positive MCF-7 human breast carcinoma cells at 10e-6 M (ex 2).
Assay [4] relates to MCF7. Kind of assay: Effect on [3H]thymidine incorporation into estrogen receptor positive MCF-7 human breast carcinoma cells at 10e-5 M (ex 1). Format: functional. In a few lines:
(§1)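 MCF-7 cells kept in MEM with 5% charcoal-stripped newborn calf serum for two weeks. About 2×10^4 cells per well plated, then one day later exposed to compound in 0.1% ethanol. Ethanol-only controls. Medium changed on day 4. Three days later cells labelled with 1 µCi [3H]thymidine per well for 2 h. TCA-insoluble radioactivity per dish counted, mean of six dishes ± SD, expressed as % T/C.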

Assay [5] relates to MCF7. Kind of assay: Effect on [3H]thymidine incorporation into estrogen receptor positive MCF-7 human breast carcinoma cells at 10e-7 M (ex 2). In general terms: Uptake of a labelled nucleoside into DNA is a usual measure of proliferation.
Assay [6] deals with MDA-MB-231. The experiment in a line: Effect on [3H]thymidine incorporation into estrogen receptor negative MDA-MB 231 human breast carcinoma cells at 1*10e-5 M (ex 1). Format: functional.
The subject of assay [7] is MDA-MB-231. The experiment in a line: Effect on [3H]thymidine incorporation into estrogen receptor negative MDA-MB 231 human breast carcinoma cells at 5*10e-6 M. Format: functional.
The subject of assay [8] is MCF7. The experiment in a line: Effect on [3H]-thymidine incorporation into estrogen receptor positive MCF-7 human breast carcinoma cells at 10e-7 M (ex 1). Format: functional. A digest of the protocol:
as §1

Assay [9] relates to MCF7. The experiment in a line: Effect on [3H]-thymidine incorporation into estrogen receptor positive MCF-7 human breast carcinoma cells at 10e-6 M (exp 1). The assay is classed as functional. In a few lines:
as §1

Assay [10] concerns MCF7. The experiment in a line: Effect on [3H]thymidine incorporation into estrogen receptor positive MCF-7 human breast carcinoma cells at 10e-6 M (ex 2). The assay is classed as functional. A digest of the protocol:
as §1

Assay [11] concerns MCF7. The experiment in a line: Effect on [3H]thymidine incorporation into estrogen receptor positive MCF-7 human breast carcinoma cells at 10e-7 M (experiment 2). Format: functional. A digest of the protocol:
as §1

For assay [12], the target named is T1, Estrogen receptor (Mus musculus) (UniProt O08537+P19785). Kind of assay: Anti-estrogenic activity as Uterus dry weight (mg)/body weight (g) *100 in mice at 1 ug. Format: functional, tissue-based. In a few lines:
(§2)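 Immature mice, sc injection on three consecutive days of test compound together with a standard 0.4 µg estrone per animal and day. Dose per animal. Control animals got vehicle. Killed 24 h after the last injection. Uteri Bouin-fixed, cleaned, washed in alcoholic LiCl, dried at 100 °C for 24 h and weighed. Read-out is uterine dry weight (mg)/body weight (g) ×100, mean of 10 animals ± SD.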

The target in assay [13] is T1, Estrogen receptor (Mus musculus). The experiment in a line: Anti-estrogenic activity as Uterus dry weight (mg)/body weight (g) *100 in mice at 125 ug. Format: functional, tissue-based. In a few lines:
as §2

Assay [14] has the same target. The experiment in a line: (§3) Estrogenic activity as Uterus dry weight (mg)/body weight (g) *100 in mice with 0.4 ug estrone. The assay is classed as functional, tissue-based. In a few lines: (§4)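 Immature mice given 0.4 µg estrone per animal sc on three consecutive days. Control animals got vehicle. Killed 24 h after the last injection. Uteri fixed in Bouin, dried at 100 °C for 24 h and weighed. Result expressed as uterine dry weight (mg)/body weight (g) ×100, mean of 10 animals ± SD.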

Assay [15] has the same target. Described as §3. Format: functional, tissue-based. In a few lines: as §4
The source holds these as a separate data set.

Assay [16] has the same target. The experiment in a line: Estrogenic activity as Uterus dry weight (mg)/body weight (g) *100 in mice at 5 ug.
For assay [17] the target is unchanged. The experiment in a line: Anti-estrogenic activity as Uterus dry weight (mg)/body weight (g) *100 in mice at 25 ug. The assay is classed as functional, tissue-based. A digest of the protocol: as §2
For assay [18] the target is unchanged. Kind of assay: Percent inhibition of estrone-stimulated uterine growth in mice. Format: functional. Details: concentration or dose not given beside the values. To be noted: concentration not given here. A digest of the protocol: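 Mouse antiuterotrophic test. Immature mice injected sc on three consecutive days with 0.4 µg estrone plus increasing doses per animal of test compound. Dry uterine weight/body weight ×100 determined 24 h after the last injection, 10 animals per group. Inhibition (%) = 100 − [(E_S,T − E_V)/(E_S − E_V)] ×100, where E_S is estrone alone and E_V is vehicle. Significance by Mann-Whitney U-test.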

Assay [19] shares this target. The experiment in a line: Estrogenic activity as Uterus dry weight (mg)/body weight (g) *100 in mice at 25 ug.
The target is the same in assay [20]. Kind of assay: Anti-estrogenic activity as Uterus dry weight (mg)/body weight (g) *100 in mice at 5 ug. The assay is classed as functional, tissue-based. A digest of the protocol: as §2
The target is the same in assay [21]. The experiment in a line: Estrogenic activity as Uterus dry weight (mg)/body weight (g) *100 in mice at 625 ug.
Assay [22] has the same target. Described as §3. Format: functional, tissue-based. In a few lines:
as §4
This is another data set of the same source.

Assay [23] has the same target. Described as §3. Format: functional, tissue-based. A digest of the protocol: as §4
The source holds these as a separate data set.

Assay [24] shares this target. Kind of assay: Anti-estrogenic activity as Uterus dry weight (mg)/body weight (g) *100 in mice at 250 ug. Format: functional, tissue-based. A digest of the protocol: as §2
For assay [25] the target is unchanged. Kind of assay: Anti-estrogenic activity as Uterus dry weight (mg)/body weight (g) *100 in mice at 75 ug. The assay is classed as functional, tissue-based. In a few lines: as §2
The target is the same in assay [26]. Kind of assay: Anti-estrogenic activity as Uterus dry weight (mg)/body weight (g) *100 in mice at 625 ug. Format: functional, tissue-based. A digest of the protocol:
as §2

For assay [27], the system named is MCF7. Kind of assay: Effect on [3H]thymidine incorporation into estrogen receptor positive MCF-7 human breast carcinoma cells at 10e-6 M (ex 1). Format: functional. In a few lines: as §1
Assay [28] has as its system MCF7. Kind of assay: Effect on [3H]thymidine incorporation into estrogen receptor positive MCF-7 human breast carcinoma cells at 10e-7 M (ex 1). Format: functional. A digest of the protocol: as §1
[29] abbreviates: in the assay text read “Estrogenic activity” for “Anti-estrogenic activity”.

Where “and” joins values, the source holds several entries; their conditions need not be identical. Equal values may be shown once.

T1 sequence (O08537 whole entry, looked up): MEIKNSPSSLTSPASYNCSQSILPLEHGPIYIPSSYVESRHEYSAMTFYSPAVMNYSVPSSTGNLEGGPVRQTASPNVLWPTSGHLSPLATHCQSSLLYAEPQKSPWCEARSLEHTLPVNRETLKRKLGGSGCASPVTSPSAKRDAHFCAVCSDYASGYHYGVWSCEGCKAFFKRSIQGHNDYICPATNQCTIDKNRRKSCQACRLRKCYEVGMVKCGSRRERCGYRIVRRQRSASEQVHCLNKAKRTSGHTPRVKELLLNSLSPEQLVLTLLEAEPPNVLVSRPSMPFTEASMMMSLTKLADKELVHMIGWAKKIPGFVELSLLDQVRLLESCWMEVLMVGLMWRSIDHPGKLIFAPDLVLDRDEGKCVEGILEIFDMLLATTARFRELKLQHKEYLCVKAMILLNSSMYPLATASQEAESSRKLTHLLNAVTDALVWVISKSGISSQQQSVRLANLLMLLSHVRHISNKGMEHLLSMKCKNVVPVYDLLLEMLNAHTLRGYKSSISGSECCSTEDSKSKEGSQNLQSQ
T1 sequence (P19785 whole entry, looked up): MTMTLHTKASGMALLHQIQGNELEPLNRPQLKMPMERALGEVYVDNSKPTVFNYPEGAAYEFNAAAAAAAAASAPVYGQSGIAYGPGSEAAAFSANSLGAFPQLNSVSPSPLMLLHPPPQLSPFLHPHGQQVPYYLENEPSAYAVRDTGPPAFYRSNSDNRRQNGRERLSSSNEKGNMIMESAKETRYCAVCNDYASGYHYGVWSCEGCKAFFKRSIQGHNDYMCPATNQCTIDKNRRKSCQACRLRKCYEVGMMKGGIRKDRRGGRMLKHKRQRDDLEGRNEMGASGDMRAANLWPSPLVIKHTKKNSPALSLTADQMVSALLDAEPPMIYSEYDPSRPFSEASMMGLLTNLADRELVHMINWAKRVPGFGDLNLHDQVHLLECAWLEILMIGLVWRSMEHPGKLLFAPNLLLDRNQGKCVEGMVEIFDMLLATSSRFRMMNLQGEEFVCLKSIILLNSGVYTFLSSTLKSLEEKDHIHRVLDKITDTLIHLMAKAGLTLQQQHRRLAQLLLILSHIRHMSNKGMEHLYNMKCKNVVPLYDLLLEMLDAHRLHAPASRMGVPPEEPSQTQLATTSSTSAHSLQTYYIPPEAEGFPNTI

`Cc1c(-c2cccc(O)c2)n(Cc2ccccc2)c2ccc(O)cc12` came in with a relative binding affinity (RBA) in assay [1] of 3.
The same measure, in the same setting: for `Cc1c(-c2ccc(O)cc2)n(-c2ccccc2)c2cc(O)ccc12` the value was 7.5.
Take `Cc1c(-c2ccc(O)cc2)n(Cc2ccc(C#N)cc2)c2ccc(O)cc12`: the T/C – broadly, the ratio of treated to control – in the assay on MDA-MB-231 [2] was 10.5 ×10^4 per dish; in the assay on MCF7 [3] it was 7.8 ×10^4 per dish; in the assay on MCF7 [4], 1.3 ×10^4 per dish; with MCF7 [5], 17.3 ×10^4 per dish; with MDA-MB-231 [6], 11 ×10^4 per dish; in the assay with MDA-MB-231 [7], 10.5 ×10^4 per dish. The compound also gave a relative binding affinity (RBA) in assay [1] of 14.
In the case of `Cc1ccc(Cn2c(-c3ccc(O)cc3)c(C)c3cc(O)ccc32)cc1`, the relative binding affinity (RBA) in assay [1] was determined as 11.
Compound `Cc1c(-c2ccc(O)cc2)n(C(=O)c2ccccc2)c2ccc(O)cc12` had a relative binding affinity (RBA) in assay [1] of 2.4.
The same measure, in the same setting: next, `Cc1c(-c2ccc(O)cc2)n(Cc2ccccc2Cl)c2ccc(O)cc12`: 8.7; `Cc1cccc(Cn2c(-c3ccc(O)cc3)c(C)c3cc(O)ccc32)c1`: 6.6; `Cc1c(-c2ccc(O)cc2)n(Cc2ccccc2)c2ccccc12`: 0.55.
On to `CC/C(=C(\c1ccccc1)c1ccc(OCCN(C)C)cc1)c1ccccc1` [TAMOXIFEN], for which the T/C was 4.5 ×10^4 per dish with MCF7 [8]; 2.2 ×10^4 per dish in the assay on MCF7 [9]; 5.3 ×10^4 per dish with MCF7 [10]; 6.7 ×10^4 per dish and 10.8 ×10^4 per dish in the assay with MCF7 [11].
In turn, `Cc1c(-c2ccc(O)cc2)n(Cc2ccccc2)c2cc(O)ccc12` came in with a relative binding affinity (RBA) in [1] of 11.
As for `CC(=O)Oc1ccc(-c2c(C)c3cc(OC(C)=O)ccc3n2Cc2ccccc2)cc1`, the Activity in assay [12] worked out at 49.9; in [13], 34.7; in [13] (setting [29]), 30.7; in assay [14], 47.4; in [15], 48.2; in [16], 13.3. Further, the Activity came to 42.8 in assay [17], 22.6 in assay [19], 48.7 in [20] and 38.1 in [21]. In addition, the inhibition (in general, the share of the control response that was lost under treatment) in assay [18] was 17% and < 42%.
As for `COc1ccc(Cn2c(-c3ccc(OC(C)=O)cc3)c(C)c3cc(OC(C)=O)ccc32)cc1`, the Activity in assay [12] is 47.1; in assay [13], 40.1; in assay [13] (setting [29]) it was 30.9; in [14] it was 52.2; in assay [16], 14.3; in assay [22] it was 47.8. Besides, the Activity in assay [17] turned out to be 46.8; in assay [19] it was 14.7; in assay [20] it was 47.4; in [21] it was 45. The compound further returned an inhibition in assay [18] of 23%.
In assay [1], `Cc1c(-c2ccc(O)cc2)n(CCc2ccccc2)c2ccc(O)cc12` displayed a relative binding affinity (RBA) of 2.
The same measure, in the same setting: next, `Cc1c(-c2ccc(O)cc2)n(Cc2c(Cl)cccc2Cl)c2ccc(O)cc12`: 3.6; `Cc1c(-c2ccc(O)cc2)n(Cc2cccc(Cl)c2)c2ccc(O)cc12`: 5.1; `Cc1c(-c2ccc(O)cc2)n(Cc2ccc(O)cc2)c2ccc(O)cc12`: 8.
The same measure, in the same setting: for `Cc1c(-c2ccc(O)cc2)n(-c2ccccc2)c2ccc(O)cc12` the value was 9.
As for `CC(=O)Oc1ccc(-c2c(C)c3ccc(OC(C)=O)cc3n2Cc2ccccc2)cc1`, the Activity in assay [12] turned out to be 54.2; in [13], 44.6; in [13] (setting [29]), 32.4; in assay [23], 48.2; in assay [14], 46.5; in assay [16], 12.3. The Activity in assay [17] stood at 52.1; in [19], 17.1; in [20], 50.4; in assay [21], 32.6. The inhibition in assay [18] amounted to 11%.
The compound `Cc1c(-c2ccccc2)n(Cc2ccccc2)c2ccc(O)cc12` displayed a relative binding affinity (RBA) in assay [1] of 2.6.
On the same count and under the same terms, for `Cc1c(-c2ccc(O)cc2)n(CC2CCCCC2)c2ccc(O)cc12` the value was 5.2.
For `CC(=O)Oc1ccc(-c2c(C)c3ccc(OC(C)=O)cc3n2-c2ccccc2)cc1`, the Activity in assay [12] was 43.2; in [13], 32.4; in assay [13] (setting [29]) it was 26.4; in assay [14], 42; in [16], 13.4; in assay [22] it was 42. Besides, the Activity worked out at 43.5 in assay [17], 17.8 in assay [19], 41 in assay [20] and 34.8 in [21]. Moreover, the inhibition in assay [18] was 33%.
On to `Cc1c(-c2ccc(O)cc2)n(Cc2ccc(Cl)cc2)c2ccc(O)cc12`, for which the relative binding affinity (RBA) in assay [1] worked out at 8.
On to `CC(=O)Oc1ccc(-c2c(C)c3cc(OC(C)=O)ccc3n2Cc2ccc(C#N)cc2)cc1`, for which the Activity in assay [24] worked out at 30.4; in [13] it was 30.5; in [13] (setting [29]) it was 20; in assay [14], 48.2; in assay [16], 14; in [22] it was 43.7. Also, the Activity in [17] came to 37.9; in [25], 34.1; in [19], 15.1; in assay [26], 31.5; in assay [21] it was 27.4.
Regarding `CC(=O)Oc1ccc(-c2c(C)c3cc(OC(C)=O)ccc3n2Cc2ccc(C)cc2)cc1`, the Activity in [12] was 49.2; in assay [13] it was 36; in assay [13] (setting [29]), 32.9; in assay [16], 14.4; in assay [22], 46.5 and 47.8; in assay [17], 42.5. The Activity in assay [19] was 20.3; in assay [20], 46.3; in assay [21], 40. The inhibition in [18] is 16% and < 35%.
As to `Cc1c(-c2ccc(O)cc2)n(Cc2ccccc2)c2ccc(O)cc12`, the T/C in the assay on MCF7 [27] was 17.4 ×10^4 per dish; in the assay on MCF7 [28], 20.3 ×10^4 per dish. The same compound yielded a relative binding affinity (RBA) in assay [1] of 16.
